Measurements reported in ChEMBL document CHEMBL1154756, “Synthesis of new chalcone derivatives containing acridinyl moiety with potential antimalarial activity” (Eur J Med Chem, 2010).
Calls of active or inactive are those of the source. The rule behind the calls is not given here.

Columns and labels:
Plasmodium falciparum [1] = test: Antimalarial activity against chloroquine-sensitive Plasmodium falciparum NF54 assessed as inhibition of schizont maturation at 2 ug/ml after 36-40 hrs relative to control; assay type: functional; parameters: scale not given: the % may be the effect or the level left
Procedure, shortened: (§1)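 NF-54 cultures were kept in RPMI 1640 with 25 mM HEPES, 1% bicarbonate and 0.5% ALBUMAX-II. Wells held 3% haematocrit in medium with 10% FBS, and compound was added from a 5 mg/mL DMSO stock diluted in medium. Duplicates were incubated at 37 °C in CO2 for 36–40 h. Rings, trophozoites and schizonts were counted per 100 parasites on Giemsa smears, giving % maturation inhibition versus untreated control.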

Plasmodium yoelii [2] = test: Antimalarial activity against chloroquine-resistant Plasmodium yoelii N67 infected in Swiss mice (Mus musculus) assessed as mean survival time at 50 mg/kg, intraperitoneal once daily for 4 consecutive days; assay type: functional
Plasmodium falciparum [3] = test: Antimalarial activity against chloroquine-sensitive Plasmodium falciparum NF54 assessed as inhibition of schizont maturation at 50 ug/ml after 36-40 hrs relative to control; assay type: functional; parameters: scale not given: the % may be the effect or the level left; procedure, shortened: as §1
Plasmodium falciparum [4] = test: Antimalarial activity against chloroquine-sensitive Plasmodium falciparum NF54 assessed as inhibition of schizont maturation at 0.4 ug/ml after 36-40 hrs relative to control; assay type: functional; parameters: scale not given: the % may be the effect or the level left; procedure, shortened: as §1
Plasmodium falciparum [5] = test: Antimalarial activity against chloroquine-sensitive Plasmodium falciparum NF54 assessed as inhibition of schizont maturation at 10 ug/ml after 36-40 hrs relative to control; assay type: functional; parameters: scale not given: the % may be the effect or the level left; procedure, shortened: as §1
Plasmodium falciparum [6] = test: Antimalarial activity against chloroquine-sensitive Plasmodium falciparum NF54 assessed as inhibition of schizont maturation at 100 ug/ml after 36-40 hrs relative to control; assay type: functional; parameters: scale not given: the % may be the effect or the level left; procedure, shortened: as §1
Plasmodium yoelii [7] = test: Antimalarial activity against chloroquine-resistant Plasmodium yoelii N67 infected in Swiss mice (Mus musculus) assessed as suppression of parasitaemia at 50 mg/kg, intraperitoneal once daily for 4 consecutive days measured after 6 days; assay type: functional, organism-based; parameters: dose 50 mg/kg
Plasmodium yoelii [8] = test: Antimalarial activity against chloroquine-resistant Plasmodium yoelii N67 infected in Swiss mice (Mus musculus) assessed as suppression of parasitaemia at 50 mg/kg, intraperitoneal once daily for 4 consecutive days measured after 4 days; assay type: functional
Plasmodium falciparum [9] = test: Antimalarial activity against chloroquine-sensitive Plasmodium falciparum NF54 assessed as inhibition of schizont maturation at 0.50 ug/ml after 36-40 hrs relative to control; assay type: functional; parameters: scale not given: the % may be the effect or the level left
Plasmodium falciparum [10] = test: Antimalarial activity against chloroquine-sensitive Plasmodium falciparum NF54 assessed as inhibition of schizont maturation at 0.125 ug/ml after 36-40 hrs relative to control; assay type: functional; parameters: scale not given: the % may be the effect or the level left
Plasmodium falciparum [11] = test: Antimalarial activity against chloroquine-sensitive Plasmodium falciparum NF54 assessed as inhibition of schizont maturation at 0.0625 ug/ml after 36-40 hrs relative to control; assay type: functional; parameters: scale not given: the % may be the effect or the level left
Plasmodium falciparum [12] = test: Antimalarial activity against chloroquine-sensitive Plasmodium falciparum NF54 assessed as inhibition of schizont maturation at 0.25 ug/ml after 36-40 hrs relative to control; assay type: functional; parameters: scale not given: the % may be the effect or the level left
Plasmodium falciparum [13] = test: Antimalarial activity against chloroquine-sensitive Plasmodium falciparum NF54 assessed as inhibition of schizont maturation; assay type: functional; parameters: scale not given: the % may be the effect or the level left
Procedure, shortened: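 P. falciparum NF-54 was grown in RPMI 1640 with 25 mM HEPES, 1% sodium bicarbonate and 0.5% ALBUMAX-II. The assay used 3% haematocrit in medium with 10% FBS, with a DMSO stock (5 mg/mL) diluted in medium to five-fold dilutions. Duplicate wells were incubated at 37 °C in CO2 for 36–40 h, then Giemsa smears were read. MIC was the concentration fully blocking maturation to schizonts.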

Plasmodium falciparum [14] = test: Antimalarial activity against chloroquine-resistant Plasmodium falciparum W2; assay type: functional, organism-based
Plasmodium falciparum [15] = test: Antimalarial activity against chloroquine-sensitive Plasmodium falciparum NF54 assessed as inhibition of schizont maturation at 0.08 ug/ml after 36-40 hrs relative to control; assay type: functional; parameters: scale not given: the % may be the effect or the level left; procedure, shortened: as §1

| Structure (SMILES) | Activity (Plasmodium falciparum [1]) [%] | Activity (Plasmodium falciparum [3]) [%] | Activity (Plasmodium falciparum [4]) [%] | Activity (Plasmodium falciparum [5]) [%] | Activity (Plasmodium falciparum [6]) [%] | further results |
| --- | --- | --- | --- | --- | --- | --- |
| O=C(/C=C/c1ccccc1)c1cccc(Nc2c3ccccc3nc3ccccc23)c1 | 97.1 | 100 | 4.3 | 100 | 100 | Survival (Plasmodium yoelii [2]): 15.5 days; Activity (Plasmodium yoelii [7]): inactive; Activity (Plasmodium yoelii [8]): inactive |
| O=C(/C=C/C=C/c1ccccc1)c1ccc(Nc2c3ccccc3nc3ccccc23)cc1 | 64.3 | 100 | 0 | 100 | 100 | – |
| CCN(CC)CCCC(C)Nc1ccnc2cc(Cl)ccc12 (stereo not given) [CHLOROQUINE] | – | – | – | – | – | Activity (Plasmodium falciparum [9]): 100%; Activity (Plasmodium falciparum [10]): 97.1%; Activity (Plasmodium falciparum [11]): 74.3%; Activity (Plasmodium falciparum [12]): 100% |
| Cc1cccc(/C=C/C(=O)c2ccc(Nc3c4ccccc4nc4ccccc34)cc2)c1 | 0 | 100 | – | 100 | 100 | – |
| COc1cc(/C=C/C(=O)c2ccc(O)c(CC=C(C)C)c2O)ccc1O [CROTAORIXIN] | – | – | – | – | – | Activity (Plasmodium falciparum [13]): 100% |
| COc1cc(/C=C/C(=O)c2ccc(Nc3c4ccccc4nc4ccccc34)cc2)cc(OC)c1OC | 57.1 | 100 | 5.7 | 100 | 100 | – |
| CC(C)=CCc1cc(/C=C/C(=O)c2ccc(O)cc2O)ccc1O [LICOAGROCHALCONE A] | – | – | – | – | – | IC50 (Plasmodium falciparum [14]): 10.3 µM |
| O=C(/C=C/c1ccccc1)c1ccc(Nc2c3ccccc3nc3ccccc23)cc1 | 42.8 | 100 | – | 100 | 100 | – |
| Cc1ccc(/C=C/C(=O)c2ccc(Nc3c4ccccc4nc4ccccc34)cc2)cc1 | 42.8 | 100 | – | 100 | 100 | – |
| O=C(/C=C/c1ccc(Cl)cc1)c1cccc(Nc2c3ccccc3nc3ccccc23)c1 | 0 | 100 | – | 100 | 100 | – |
| COc1ccc(/C=C/C(=O)c2ccc(Nc3c4ccccc4nc4ccccc34)cc2)cc1 | 85.7 | 100 | 71.4 | 100 | 100 | Survival (Plasmodium yoelii [2]): 10.67 days; Activity (Plasmodium falciparum [15]): 14.3%; Activity (Plasmodium yoelii [7]): inactive; Activity (Plasmodium yoelii [8]): inactive |
| COc1ccc(/C=C/C(=O)c2cccc(Nc3c4ccccc4nc4ccccc34)c2)cc1 | 71.4 | 100 | 7.1 | 100 | 100 | Survival (Plasmodium yoelii [2]): 15.2 days; Activity (Plasmodium yoelii [7]): inactive; Activity (Plasmodium yoelii [8]): 6.22% |
| O=C(/C=C/c1cccc([N+](=O)[O-])c1)c1ccc(Nc2c3ccccc3nc3ccccc23)cc1 | 0 | 100 | – | 100 | 100 | – |
| O=C(/C=C/c1ccc(Cl)cc1)c1ccc(Nc2c3ccccc3nc3ccccc23)cc1 | 0 | 100 | – | 100 | 100 | – |
